Test results taken from ChEMBL document CHEMBL4152188, “Design, synthesis and biological evaluation of C(4) substituted monobactams as antibacterial agents against multidrug-resistant Gram-negative bacteria” (Eur J Med Chem, 2018).
In brackets after ≈: the same amount, converted by molar mass.

What was measured:
Type in all cases: functional
[1] = system: Pseudomonas aeruginosa; assay: Antibacterial activity against IMP-4 producing Pseudomonas aeruginosa isolate 207272 after 18 hrs in presence of BPL by CLSI broth microdilution method; conditions: isolate 207272, 18 h
Outline: (§1)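 CLSI broth microdilution against clinical isolates (ESBL E. coli, KPC-2 MDR K. pneumoniae, IMP-4 MDR P. aeruginosa; five per species). Iron limitation: Mueller-Hinton broth supplemented with 16 mg/liter 2,2'-bipyridyl to complex iron and induce iron uptake systems. Read-out: MIC.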

[2] = system: Klebsiella pneumoniae; assay: Antibacterial activity against KPC-2 producing Klebsiella pneumoniae isolate 212232 after 18 hrs by CLSI broth microdilution method; conditions: isolate 212232, 18 h
[3] = system: Pseudomonas aeruginosa; assay: Selectivity index, ratio of MIC for against IMP-4 producing Pseudomonas aeruginosa isolate 208247 to MIC for against IMP-4 producing Pseudomonas aeruginosa isolate 208247 in presence of BPL
[4] = system: Escherichia coli; assay: Antibacterial activity against Escherichia coli isolate 210737 after 18 hrs by CLSI broth microdilution method; conditions: isolate 210737, 18 h
[5] = system: Pseudomonas aeruginosa; assay: Antibacterial activity against IMP-4 producing Pseudomonas aeruginosa isolate 209321 after 18 hrs in presence of BPL by CLSI broth microdilution method; conditions: isolate 209321, 18 h; outline: as §1
[6] = system: Pseudomonas aeruginosa; assay: Antibacterial activity against IMP-4 producing Pseudomonas aeruginosa isolate 207272 after 18 hrs by CLSI broth microdilution method; conditions: isolate 207272, 18 h
[7] = system: Pseudomonas aeruginosa; assay: Antibacterial activity against IMP-4 producing Pseudomonas aeruginosa isolate 208247 after 18 hrs in presence of BPL by CLSI broth microdilution method; conditions: isolate 208247, 18 h; outline: as §1
[8] = system: Klebsiella pneumoniae; assay: Selectivity index, ratio of MIC for against KPC-2 producing Klebsiella pneumoniae isolate 212423 to MIC for against KPC-2 producing Klebsiella pneumoniae isolate 212423 in presence of BPL
[9] = system: Klebsiella pneumoniae; assay: Antibacterial activity against KPC-2 producing Klebsiella pneumoniae isolate 209632 after 18 hrs in presence of BPL by CLSI broth microdilution method; conditions: isolate 209632, 18 h; outline: as §1
[10] = system: Klebsiella pneumoniae; assay: Antibacterial activity against KPC-2 producing Klebsiella pneumoniae isolate 212423 after 18 hrs in presence of BPL by CLSI broth microdilution method; conditions: isolate 212423, 18 h; outline: as §1
[11] = system: Escherichia coli; assay: Antibacterial activity against extended-spectrum beta-lactamase producing Escherichia coli isolate 208687 after 18 hrs by CLSI broth microdilution method; conditions: isolate 208687, 18 h
[12] = system: Pseudomonas aeruginosa; assay: Selectivity index, ratio of MIC for against IMP-4 producing Pseudomonas aeruginosa isolate 209471 to MIC for against IMP-4 producing Pseudomonas aeruginosa isolate 209471 in presence of BPL
[13] = system: Escherichia coli; assay: Antibacterial activity against extended-spectrum beta-lactamase producing Escherichia coli isolate 106342 after 18 hrs by CLSI broth microdilution method; conditions: isolate 106342, 18 h
[14] = system: Pseudomonas aeruginosa; assay: Selectivity index, ratio of MIC for against IMP-4 producing Pseudomonas aeruginosa isolate 212886 to MIC for against IMP-4 producing Pseudomonas aeruginosa isolate 212886 in presence of BPL
[15] = system: Escherichia coli; assay: Antibacterial activity against extended-spectrum beta-lactamase producing Escherichia coli isolate 106342 after 18 hrs in presence of BPL by CLSI broth microdilution method; conditions: isolate 106342, 18 h; outline: as §1
[16] = system: Pseudomonas aeruginosa; assay: Antibacterial activity against IMP-4 producing Pseudomonas aeruginosa isolate 209471 after 18 hrs in presence of BPL by CLSI broth microdilution method; conditions: isolate 209471, 18 h; outline: as §1
[17] = system: Escherichia coli; assay: Selectivity index, ratio of MIC for against Escherichia coli isolate 210737 to MIC for Escherichia coli isolate 210737 in presence of BPL
[18] = system: Pseudomonas aeruginosa; assay: Antibacterial activity against IMP-4 producing Pseudomonas aeruginosa isolate 208247 after 18 hrs by CLSI broth microdilution method; conditions: isolate 208247, 18 h
[19] = system: Pseudomonas aeruginosa; assay: Antibacterial activity against IMP-4 producing Pseudomonas aeruginosa isolate 212886 after 18 hrs by CLSI broth microdilution method; conditions: isolate 212886, 18 h
[20] = system: Pseudomonas aeruginosa; assay: Selectivity index, ratio of MIC for against IMP-4 producing Pseudomonas aeruginosa isolate 209321 to MIC for against IMP-4 producing Pseudomonas aeruginosa isolate 209321 in presence of BPL
[21] = system: Klebsiella pneumoniae; assay: Antibacterial activity against KPC-2 producing Klebsiella pneumoniae isolate 209632 after 18 hrs by CLSI broth microdilution method; conditions: isolate 209632, 18 h
[22] = system: Klebsiella pneumoniae; assay: Selectivity index, ratio of MIC for against KPC-2 producing Klebsiella pneumoniae isolate 209735 to MIC for against KPC-2 producing Klebsiella pneumoniae isolate 209735 in presence of BPL
[23] = system: Pseudomonas aeruginosa; assay: Selectivity index, ratio of MIC for against IMP-4 producing Pseudomonas aeruginosa isolate 207272 to MIC for against IMP-4 producing Pseudomonas aeruginosa isolate 207272 in presence of BPL
[24] = system: Klebsiella pneumoniae; assay: Antibacterial activity against KPC-2 producing Klebsiella pneumoniae isolate 212232 after 18 hrs in presence of BPL by CLSI broth microdilution method; conditions: isolate 212232, 18 h; outline: as §1
[25] = system: Escherichia coli; assay: Antibacterial activity against extended-spectrum beta-lactamase producing Escherichia coli isolate 212648 after 18 hrs in presence of BPL by CLSI broth microdilution method; conditions: isolate 212648, 18 h; outline: as §1
[26] = system: Escherichia coli; assay: Antibacterial activity against extended-spectrum beta-lactamase producing Escherichia coli isolate 209285 after 18 hrs by CLSI broth microdilution method; conditions: isolate 209285, 18 h
[27] = system: Escherichia coli; assay: Antibacterial activity against Escherichia coli isolate 210737 after 18 hrs in presence of BPL by CLSI broth microdilution method; conditions: isolate 210737, 18 h; outline: as §1
[28] = system: Pseudomonas aeruginosa; assay: Antibacterial activity against IMP-4 producing Pseudomonas aeruginosa isolate 209321 after 18 hrs by CLSI broth microdilution method; conditions: isolate 209321, 18 h
[29] = system: Klebsiella pneumoniae; assay: Antibacterial activity against KPC-2 producing Klebsiella pneumoniae isolate 209735 after 18 hrs by CLSI broth microdilution method; conditions: isolate 209735, 18 h
[30] = system: Escherichia coli; assay: Antibacterial activity against extended-spectrum beta-lactamase producing Escherichia coli isolate 212648 after 18 hrs by CLSI broth microdilution method; conditions: isolate 212648, 18 h
[31] = system: Escherichia coli; assay: Selectivity index, ratio of MIC for against extended-spectrum beta-lactamase producing Escherichia coli isolate 208687 to MIC for extended-spectrum beta-lactamase producing Escherichia coli isolate 208687 in presence of BPL
[32] = system: Escherichia coli; assay: Antibacterial activity against extended-spectrum beta-lactamase producing Escherichia coli isolate 209285 after 18 hrs in presence of BPL by CLSI broth microdilution method; conditions: isolate 209285, 18 h; outline: as §1
[33] = system: Pseudomonas aeruginosa; assay: Antibacterial activity against IMP-4 producing Pseudomonas aeruginosa isolate 209471 after 18 hrs by CLSI broth microdilution method; conditions: isolate 209471, 18 h
[34] = system: Pseudomonas aeruginosa; assay: Antibacterial activity against IMP-4 producing Pseudomonas aeruginosa isolate 212886 after 18 hrs in presence of BPL by CLSI broth microdilution method; conditions: isolate 212886, 18 h; outline: as §1
[35] = system: Klebsiella pneumoniae; assay: Antibacterial activity against KPC-2 producing Klebsiella pneumoniae isolate 212229 after 18 hrs in presence of BPL by CLSI broth microdilution method; conditions: isolate 212229, 18 h; outline: as §1
[36] = system: Klebsiella pneumoniae; assay: Antibacterial activity against KPC-2 producing Klebsiella pneumoniae isolate 209735 after 18 hrs in presence of BPL by CLSI broth microdilution method; conditions: isolate 209735, 18 h; outline: as §1
[37] = system: Klebsiella pneumoniae; assay: Antibacterial activity against KPC-2 producing Klebsiella pneumoniae isolate 212423 after 18 hrs by CLSI broth microdilution method; conditions: isolate 212423, 18 h
[38] = system: Escherichia coli; assay: Selectivity index, ratio of MIC for against extended-spectrum beta-lactamase producing Escherichia coli isolate 212648 to MIC for extended-spectrum beta-lactamase producing Escherichia coli isolate 212648 in presence of BPL
[39] = system: Klebsiella pneumoniae; assay: Selectivity index, ratio of MIC for against KPC-2 producing Klebsiella pneumoniae isolate 212232 to MIC for against KPC-2 producing Klebsiella pneumoniae isolate 212232 in presence of BPL
[40] = system: Klebsiella pneumoniae; assay: Antibacterial activity against KPC-2 producing Klebsiella pneumoniae isolate 212229 after 18 hrs by CLSI broth microdilution method; conditions: isolate 212229, 18 h
[41] = system: Escherichia coli; assay: Selectivity index, ratio of MIC for against extended-spectrum beta-lactamase producing Escherichia coli isolate 209285 to MIC for extended-spectrum beta-lactamase producing Escherichia coli isolate 209285 in presence of BPL
[42] = system: Escherichia coli; assay: Selectivity index, ratio of MIC for against extended-spectrum beta-lactamase producing Escherichia coli isolate 106342 to MIC for extended-spectrum beta-lactamase producing Escherichia coli isolate 106342 in presence of BPL
[43] = system: Klebsiella pneumoniae; assay: Selectivity index, ratio of MIC for against KPC-2 producing Klebsiella pneumoniae isolate 209632 to MIC for against KPC-2 producing Klebsiella pneumoniae isolate 209632 in presence of BPL
[44] = system: Klebsiella pneumoniae; assay: Selectivity index, ratio of MIC for against KPC-2 producing Klebsiella pneumoniae isolate 212229 to MIC for against KPC-2 producing Klebsiella pneumoniae isolate 212229 in presence of BPL
[45] = system: Escherichia coli; assay: Antibacterial activity against extended-spectrum beta-lactamase producing Escherichia coli isolate 208687 after 18 hrs in presence of BPL by CLSI broth microdilution method; conditions: isolate 208687, 18 h; outline: as §1

Structure (SMILES): CC(C)C(O/N=C(\C(=O)N[C@@H]1C(=O)N(S(=O)(=O)O)[C@@H]1CN1CCNC1=O)c1csc(N)n1)c1cc(=O)c(O)cn1O (stereo not given in full)
- MIC [1]: 32 µg/mL
- MIC [2]: 1 µg/mL (≈ 1.63 µM)
- Selectivity Index [3]: 1
- MIC [4]: 0.5 µg/mL (≈ 0.814 µM)
- MIC [5]: 32 µg/mL
- MIC [6]: 32 µg/mL (≈ 52.1 µM)
- MIC [7]: 64 µg/mL
- Selectivity Index [8]: 4
- MIC [9]: 4 µg/mL
- MIC [10]: 0.125 µg/mL
- MIC [11]: 1 µg/mL (≈ 1.63 µM)
- Selectivity Index [12]: 1
- MIC [13]: 1 µg/mL (≈ 1.63 µM)
- Selectivity Index [14]: 1
- MIC [15]: 1 µg/mL
- MIC [16]: 32 µg/mL
- Selectivity Index [17]: 2
- MIC [18]: 64 µg/mL (≈ 104 µM)
- MIC [19]: 32 µg/mL (≈ 52.1 µM)
- Selectivity Index [20]: 1
- MIC [21]: 4 µg/mL (≈ 6.51 µM)
- Selectivity Index [22]: 4
- Selectivity Index [23]: 1
- MIC [24]: 0.25 µg/mL
- MIC [25]: 2 µg/mL
- MIC [26]: 1 µg/mL (≈ 1.63 µM)
- MIC [27]: 0.25 µg/mL
- MIC [28]: 32 µg/mL (≈ 52.1 µM)
- MIC [29]: 16 µg/mL (≈ 26 µM)
- MIC [30]: 2 µg/mL (≈ 3.25 µM)
- Selectivity Index [31]: 2
- MIC [32]: 0.25 µg/mL
- MIC [33]: 32 µg/mL (≈ 52.1 µM)
- MIC [34]: 32 µg/mL
- MIC [35]: 0.125 µg/mL
- MIC [36]: 4 µg/mL
- MIC [37]: 0.5 µg/mL (≈ 0.814 µM)
- Selectivity Index [38]: 1
- Selectivity Index [39]: 4
- MIC [40]: 0.25 µg/mL (≈ 0.407 µM)
- Selectivity Index [41]: 4
- Selectivity Index [42]: 1
- Selectivity Index [43]: 1
- Selectivity Index [44]: 2
- MIC [45]: 0.5 µg/mL
